Sampled rows, rich in hits. Any-hit rate of the full collection: about 5.2%.
M18AAP inhibitor = PfM18AAP inhibitors, malaria aminopeptidase, primary screen, biochemical, QFRET, recombinant enzyme; 290,000 compounds, 1.2% hits; M18 aspartyl aminopeptidase (Plasmodium falciparum 3D7); H-Glu-NHMec fluorogenic cleavage; inhibition, % at 7.35 µM;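 active = inhibition above the campaign mean inhibition over all tested compounds plus 3 SD, cut at about 28% in these data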
ALR inh = inhibitors of human ALR sulfhydryl oxidase, primary screen, biochemical, H2O2 detection, HRP-luminol luminescence, single point. FAD-linked sulfhydryl oxidase ALR (Homo sapiens), P55789. purified ALR, DTT oxidation. inhibition, % (concentration not given with the values). 290,000 compounds, 3.8% hits;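 active = mean replicate inhibition above about 79%, with every replicate also reaching it, limit read from the data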
Target sequence (P55789 whole entry, looked up): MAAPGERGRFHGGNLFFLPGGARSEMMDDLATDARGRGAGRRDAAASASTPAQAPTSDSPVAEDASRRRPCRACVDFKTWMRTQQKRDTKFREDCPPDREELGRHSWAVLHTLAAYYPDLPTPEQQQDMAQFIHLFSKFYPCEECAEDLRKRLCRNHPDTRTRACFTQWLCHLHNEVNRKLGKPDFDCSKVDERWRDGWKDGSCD
HCV core dimer = inhibitors of HCV core protein dimerization, primary screen, biochemical, TR-FRET, high-throughput | TR-FRET GST/Flag-core106 dimerization, 1536-well | inhibition, % at 5 µM | 300,000 compounds, 0.33% hits | AID 1899, 2009;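 active = inhibition above the mean of all tested compounds plus 3 SD, set per screening campaign, cut at about 45% in these data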
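Assay system: GST-tagged and Flag-tagged HCV core protein residues 1-106 / Times: compound-protein-antibody incubation 4 h at 22.5 °C / Signal: time-resolved FRET, ex 340 nm, em 617 and 671 nm / Evaluation: % inhibition based on acceptor/donor emission ratio / Benchmarks: wells lacking GST-core106 and wells with excess unlabelled core106 / Repeats: singlicate, one well per compound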
ZTA DNA inh = blocks Epstein-Barr virus ZTA, an EBNA-1 counter-screen; inhibition, % at 11 µM; ZTA-DNA binding, fluorescence polarization; 320,000 compounds, 0.15% hits; P03206; in the data active = inhibition above about 33%
Target sequence (P03206 whole entry, looked up): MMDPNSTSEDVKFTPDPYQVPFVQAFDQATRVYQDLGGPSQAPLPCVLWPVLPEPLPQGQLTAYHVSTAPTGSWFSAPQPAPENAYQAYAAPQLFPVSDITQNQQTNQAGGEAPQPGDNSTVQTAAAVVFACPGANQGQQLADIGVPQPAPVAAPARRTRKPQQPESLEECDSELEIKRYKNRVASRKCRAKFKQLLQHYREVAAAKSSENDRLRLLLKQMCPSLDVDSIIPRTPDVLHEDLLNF
NS3 helicase inh = inhibitors of HCV NS3 helicase, primary screen, biochemical, Cy5 molecular beacon fluorescence. 290,000 compounds, 0.56% hits. NS3 helicase DNA unwinding. inhibition, % at 10.9 µM;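 active = inhibition above the mean of all tested compounds plus 3 SD, set per campaign, cut at about 35% in these data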
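System: HCV NS3 helicase fragment; control set: DMSO and thioflavine S; technique: Cy5 fluorescence at 0 and 60 min, beacon hairpin quenching; reagent: beacon DNA duplex substrate plus ATP; replicates: singlicate; schedule: 1 h reaction at 25 °C, ATP-initiated; medium: MOPS buffer pH 6.5 with MgCl2, DTT, Tween20, BSA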
EBNA-1 inh = EBNA-1 DNA-binding inhibitors, primary screen, biochemical, fluorescence polarization | inhibition, % at 14.8 µM | 300,000 compounds, 0.34% hits | AID 1950, 2009; in the data active = inhibition above about 28%
ZTA inh confirm = EBV Zta binding to ZRE DNA, inhibitors, confirmation, biochemical, fluorescence polarization, triplicate. 320 compounds, 30% hits. shares compounds with ZTA DNA inh. AID 2361, 2010. inhibition, % at 11.1 µM;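 active = mean inhibition across triplicate runs above the hit threshold derived for the original primary screen, cut at about 33% in these data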
EBNA-1 counter = EBNA-1 DNA-binding inhibition, counter-screen for ZTA inhibitor project, biochemical, fluorescence polarization; shares compounds with ZTA DNA inh; inhibition, % at 14.8 µM; 320 tested, under 10 active; AID 2362, 2010; call rule not given here
A number is an active result; n = inactive; x = no result shown.

SMILES	M18AAP inhibitor	ALR inh	HCV core dimer	ZTA DNA inh	NS3 helicase inh	EBNA-1 inh	ZTA inh confirm	EBNA-1 counter
CCOC(=O)C1(Cc2cccc(OC)c2)CCN(CC=C(C)C)CC1	n	x	n	95	n	n	n	n
FC(F)(F)c1ccccc1/C=N/Nc1ccccn1	n	n	n	n	n	n	x	x
CCOc1ccc(NS(=O)(=O)c2ccc(NC(=O)[C@@H]3CCCC[C@@H]3C(=O)O)cc2)cc1	n	n	n	n	n	n	x	x
BrC(/C=N/Nc1nc(N2CCOCC2)nc(N2CCOCC2)n1)=C/c1ccccc1	n	n	n	n	n	n	x	x
COc1cc(/C=C2\COC/C(=C\c3ccc(O)c(OC)c3)C2=O)ccc1O	n	n	n	52	n	n	42	n
Cc1ccc(S(=O)(=O)N2CCN(C(=O)COC(=O)CSc3ccccc3)CC2)c(C)c1	x	n	n	n	x	n	x	x
Cc1cccc(CSC2=NCCN2C(=O)C2CC2)c1	n	n	n	n	n	n	x	x
CC(=O)Nc1cccc(NC(=O)COc2ccccc2C)c1	n	n	n	94	n	n	n	n
Cc1sc2ccccc2[n+]1CC(=O)O	n	x	n	n	n	n	x	x
COC(=O)c1ccc(CSc2nc3sc(C(=O)O)c(C)c3c(=O)[nH]2)cc1	n	n	n	n	n	n	x	x
CCC1Sc2ccc(S(=O)(=O)CCC(=O)Nc3cc(C)ccn3)cc2NC1=O (centres undefined)	n	n	n	n	n	n	x	x
O=C(NNC(=O)c1ccc(-c2ccc([N+](=O)[O-])cc2)o1)c1ccncc1	x	x	x	n	x	x	x	x
C#CCOCCOCCOCCNc1nc(N2CCOCC2)nc(N2CCN(C(=O)CCCCCCCCCCNC(=O)[C@@H](CCSC)n3cc(CCO)nn3)CC2)n1	x	n	n	n	x	n	x	x
CS(=O)(=O)c1ccc(NC(=O)C2CC(=O)N(c3ccc4c(c3)OCCO4)C2)cc1 (centres undefined)	x	n	n	n	x	n	x	x
CCN(CC)CCn1c(SCC(=O)Nc2ccc(F)cc2)nc2c(sc3ccccc32)c1=O	n	99	n	38	n	n	n	n
Oc1ccc(N=Cc2ccc(-c3cccs3)s2)cc1	n	x	n	46	n	n	47	n
Cc1cc(C(=O)Nc2ccc([N+](=O)[O-])cn2)cs1	n	n	n	n	n	n	x	x
O=C(c1cccs1)N1CCN=C1SCc1ccccc1F	n	n	n	n	n	n	x	x
CCOc1ccc(NC(=O)CSc2nccn(-c3ccc4c(c3)OCCO4)c2=O)cc1	x	98	n	47	x	n	n	n
C=CCn1c(NS(=O)(=O)c2ccccc2)c(S(=O)(=O)c2ccc(C)cc2)c2nc3ccccc3nc21	n	n	n	56	n	n	n	n
O=C1COc2ccc(C(=O)COC(=O)c3ccco3)cc2N1	n	n	n	n	n	n	x	x
Cc1ccc(NC(=O)COC(=O)c2cc(=O)c3ccccc3o2)cc1F	x	n	x	n	x	x	x	x
O=C(Nc1ccc(N2CCCC2)cc1)C(Cl)c1ccccc1 (centres undefined)	n	98	n	49	n	n	70	36
CCc1nnc(NC(=O)[C@@H](NC(=O)c2cc(OC)cc(OC)c2)C(C)C)s1	n	n	n	117	n	n	n	n
Cc1cc(Nc2cccc(F)c2)n2nc(C)nc2n1	n	x	n	107	n	n	n	n
SMILES	M18AAP inhibitor	ALR inh	HCV core dimer	ZTA DNA inh	NS3 helicase inh	EBNA-1 inh	ZTA inh confirm	EBNA-1 counter
CN(c1ccccc1C(=O)N1CCCC1)S(C)(=O)=O	n	n	n	n	n	n	x	x
O=C1/C(=C/c2ccc(O)cc2)SC(=S)N1Cc1cccnc1	n	n	n	77	n	n	n	n
CCN1CCc2c(sc(NC(=O)c3cc4ccccc4cc3OC)c2C(N)=O)C1	n	n	n	n	n	n	x	x
COC(=O)CSc1nnc([C@H](Cc2ccccc2)NC(=O)OC(C)(C)C)o1	n	n	n	90	n	n	n	n
Cc1cccc(N(CC(=O)NC(C)C)C(=O)CCC(=O)Nc2nccs2)c1	n	n	n	n	n	n	x	x
COc1ccc(C(=O)N(C)c2c(C)n(C)n(-c3ccccc3)c2=O)cc1OC	n	n	n	82	n	n	n	n
Nc1nc(CN2CCN(c3cccc(Cl)c3)CC2)nc(N2CCCc3ccccc32)n1	n	n	n	n	n	n	x	x
CC(=O)NC(CCS(C)(=O)=O)C(=O)Nc1ccc(Cl)c(Cl)c1 (centres undefined)	n	n	n	36	n	n	n	n
COc1ccc(NC(=O)CSc2nc3sc4c(c3c(=O)n2-c2ccc(OC)cc2)CCN(C)C4)cc1	n	98	n	34	n	n	n	n
CC1C/C(=C/c2ccncc2)C(=O)/C(=C/c2ccncc2)C1 (centres undefined)	n	n	n	43	n	n	48	n
C#CCOCCOCCOCCNc1nc(N2CCN(C(=O)CCCCCCCCCCNC(=O)[C@H](CCCCN)n3cc(CCO)nn3)CC2)nc(N2CCN(C(=O)CCCCCCCCCCNC(=O)[C@H](CCCN=C(N)N)n3cc(C[C@@H](C)CC)nn3)CC2)n1	x	n	n	36	x	n	65	n
CCC/C(O)=C1\C(=O)CC(c2ccccc2)CC1=NC(C)C(=O)O (centres undefined)	n	n	n	n	n	n	x	x
COCCn1c(NCc2ccco2)nc2c1c(=O)[nH]c(=O)n2C	n	n	n	n	n	n	x	x
FC(F)(F)c1ccc(NC(=S)NCc2ccccc2)cc1	n	n	n	n	n	n	x	x
O=S(=O)(NCCSc1ccc(Cl)cc1)c1ccc2c(c1)OCCO2	n	n	n	33	n	n	n	n
Cc1cccc(NC(=O)CCNS(=O)(=O)c2ccc3[nH]c(=O)oc3c2)c1	n	n	n	198	n	n	n	n

Bioassay records (PubChem BioAssay)
